Reference: ChEMBL document CHEMBL4257581, “Discovery of Small Molecule Splicing Modulators of Survival Motor Neuron-2 (SMN2) for the Treatment of Spinal Muscular Atrophy (SMA)” (J Med Chem, 2018)
Blank lines part the entries; values can stand above or below the molecule they belong to.

Experiments:
[1] = Oral bioavailability in Sprague-Dawley rat at 10 mg/kg; format: ADME, organism-based; details: in vivo
[2] = Permeability of the compound at 5 uM after 4 hrs by PAMPA; format: ADME
[3] = Drug level in Sprague-Dawley rat brain at 1 mg/kg, iv or 10 mg/kg, po after 7 hrs; format: ADME, organism-based; details: read-out: Drug uptake
Mus musculus = species on record: Mus musculus; test: Stabilization of SMN2 mRNA in mouse myoblasts assessed as increase in SMN protein level by ELISA relative to DMSO control
[4] = AUC in Sprague-Dawley rat at 1 mg/kg, iv or 10 mg/kg, po; format: ADME, organism-based; details: in vivo
[5] = Lipophilicity, log D of the compound at pH 7.4; format: physicochemical; details: buffer
[6] = Clearance in Sprague-Dawley rat at 1 mg/kg, iv or 10 mg/kg, po; format: ADME, organism-based; details: in vivo
[7] = AUC in mouse brain at 10 mg/kg, po; format: ADME, organism-based
Outline: (§1)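 Mouse PK: oral arm dosed at 10 mg/kg p.o. alongside a 1 mg/kg i.v. arm. Plasma and brain AUC were taken from the oral arm.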

[8] = Clearance in mouse at 1 mg/kg, iv or 10 mg/kg, po; format: ADME, organism-based; details: in vivo
Outline: (§2)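 Mouse PK with dosing at 1 mg/kg i.v. and 10 mg/kg p.o.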

[9] = Oral bioavailability in mouse at 10 mg/kg; format: ADME, organism-based; details: in vivo; outline: as §1
[10] = AUC in mouse plasma at 10 mg/kg, po; format: ADME, organism-based; outline: as §1
[11] = Half life in mouse at 1 mg/kg, iv or 10 mg/kg, po; format: ADME, organism-based; details: in vivo; outline: as §2
[12] = Intrinsic clearance in rat liver microsomes at 1 uM up to 30 mins in presence of NADPH by LC-MS/MS analysis; format: ADME, microsome; details: read-out: CLH
[13] = Dissociation constant, pKa of the compound; format: physicochemical
[14] = Drug level in mouse brain at 10 mg/kg, po after 7 hrs; format: ADME, organism-based; details: read-out: Drug uptake
Outline: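 Mouse PK at 10 mg/kg p.o. Brain concentration was measured at a single time point, 7 h after the oral dose.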

[15] = AUC (0 to 7 hrs) in C57BL/6 mouse plasma at 1 mg/kg, iv or 5 mg/kg, po; format: ADME, organism-based
Outline: (§3)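 Mice received single doses of 1 mg/kg i.v. or 5 mg/kg p.o. (n = 2). The vehicle was 10% 0.1 N HCl, 10% PG, 25 (20%) Solutol and 100 mM pH 5 citrate buffer. Plasma was sampled for PK parameters.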

[16] = Intrinsic clearance in mouse liver microsomes at 1 uM up to 30 mins in presence of NADPH by LC-MS/MS analysis; format: ADME, microsome; details: read-out: CLH
[17] = Drug level in brain in C57BL/6 mouse brain at 1 mg/kg, iv or 5 mg/kg, po; format: ADME, organism-based; details: in vivo, read-out: Drug uptake
[18] = Solubility of the compound at pH 6.8; format: physicochemical; details: buffer
[19] = Plasma clearance in C57BL/6 mouse at 1 mg/kg, iv or 5 mg/kg, po; format: ADME, organism-based; outline: as §3
[20] = Oral bioavailability in C57BL/6 mouse at 5 mg/kg; format: ADME, organism-based; details: in vivo; outline: as §3
Homo sapiens = species on record: Homo sapiens; test: Stabilization of SMN2 mRNA in human spinal muscular atrophy patient derived fibroblasts by ELISA

SMILES: CN(c1ccc(-c2ccc(-n3ccc(N)n3)cc2O)nn1)C1CC(C)(C)NC(C)(C)C1
bioavailability [1]: 4%
log(permeability) [2]: -5.2
concentration at 7 h [3]: < 2.4 nM
fold change (FC) (Mus musculus): 2.8
AUC [4]: 0.092 µM·h
logD [5]: 2.52
clearance [6]: 16 mL/min/kg

SMILES: CN(c1ccc(-c2cc3ccccc3s2)nn1)C1CC(C)(C)NC(C)(C)C1
AUC [7]: 17.4 µM·h
clearance [8]: 100 mL/min/kg
bioavailability [9]: 100%
AUC [10]: 4.9 µM·h
half-life [11]: 3.2 h
microsomal CLint at 1 µM [12]: 40 µL/min/mg
logD [5]: 3.4

SMILES: CN(c1ccc(-c2ccc(-n3cc(CO)cn3)cc2O)nn1)C1CC(C)(C)NC(C)(C)C1
log(permeability) [2]: -5.5
logD [5]: 2.16

SMILES: CN(c1ccc(-c2ccc(C#N)cc2O)nn1)C1CC(C)(C)NC(C)(C)C1
clearance [8]: 23 mL/min/kg
bioavailability [9]: 37%
AUC [10]: 5.2 µM·h
fold change (FC) (Mus musculus): 3.1
half-life [11]: 4.5 h
microsomal CLint at 1 µM [12]: 7 µL/min/mg
concentration at 7 h [14]: 2000 nM
logD [5]: 3.2

SMILES: CN(c1ccc(-c2cc3ccccc3cc2O)nn1)C1CC(C)(C)NC(C)(C)C1
AUC [7]: 36.7 µM·h
clearance [8]: 56 mL/min/kg
bioavailability [9]: 100%
AUC [10]: 16.9 µM·h
fold change (FC) (Mus musculus): 2.4 to 2.5
half-life [11]: 3.7 h
microsomal CLint at 1 µM [12]: 17 µL/min/mg
logD [5]: 4

SMILES: CC1(C)CC(Nc2ccc(-c3ccc4ccccc4c3)nn2)CC(C)(C)N1
fold change (FC) (Mus musculus): 2.3

SMILES: CN(c1ccc(-c2ccc(-n3cccn3)cc2O)nn1)C1CC(C)(C)NC(C)(C)C1
fold change (FC) (Mus musculus): 3.1
pKa [13]: 10.3
logD [5]: 3.11

SMILES: COc1cc(C#N)ccc1-c1ccc(N(C)C2CC(C)(C)NC(C)(C)C2)nn1
fold change (FC) (Mus musculus): 2.3

SMILES: CN(c1ccc(-c2cc3cnccc3cc2O)nn1)C1CC(C)(C)NC(C)(C)C1
bioavailability [1]: 100%
log(permeability) [2]: -4.3
concentration at 7 h [3]: 630 nM
fold change (FC) (Mus musculus): 2.6
AUC [4]: 1.35 µM·h
logD [5]: 3.07
clearance [6]: 57 mL/min/kg

SMILES: CN(c1ccc(-c2cc3cccnc3cc2O)nn1)C1CC(C)(C)NC(C)(C)C1
bioavailability [1]: 46%
log(permeability) [2]: -4.5
concentration at 7 h [3]: 68 nM
fold change (FC) (Mus musculus): 2.9
AUC [4]: 1.17 µM·h
logD [5]: 3.23
clearance [6]: 35 mL/min/kg

SMILES: CC1(C)CC(Nc2ccc(-c3cc4ccccc4s3)nn2)CC(C)(C)N1
AUC(0-t) [15]: 0.4 µM·h
microsomal CLint at 1 µM [16]: 23.5 µL/min/mg
concentration [17]: < 2.7 nM
solubility [18]: > 1000 µM
clearance [19]: 113 mL/min/kg
fold change (FC) (Mus musculus): 2.5
bioavailability [20]: 18%
pKa [13]: 10
microsomal CLint at 1 µM [12]: 22.6 µL/min/mg
logD [5]: 2.67
fold change (FC) (Homo sapiens): 1.5

SMILES: CN(c1ccc(-c2ccc(-c3cn[nH]c3)cc2O)nn1)C1CC(C)(C)NC(C)(C)C1
bioavailability [1]: 53%
log(permeability) [2]: -5.4
concentration at 7 h [3]: 58 nM
fold change (FC) (Mus musculus): 3.1
AUC [4]: 2.3 µM·h
logD [5]: 2.92
clearance [6]: 22 mL/min/kg

Continued, values first:

fold change (FC) (Mus musculus): 1.2
pKa [13]: 5.89
logD [5]: 2.59
SMILES: Oc1cc(-n2cccn2)ccc1-c1ccc(OC2CCNCC2(F)F)nn1 (stereo not drawn)

fold change (FC) (Mus musculus): 1.1
logD [5]: 4.65
SMILES: CC1(C)CC(Oc2ccc(-c3ccc(-n4cccn4)cc3O)nn2)CC(C)(C)N1CC(F)(F)F

log(permeability) [2]: -5.3
logD [5]: 2.89
SMILES: CC1(C)CC(Cc2ccc(-c3ccc(-c4cn[nH]c4)cc3O)nn2)CC(C)(C)N1

logD [5]: 0.69
SMILES: Oc1cc(-n2cccn2)ccc1-c1ccc(OC2CCNCC2)nn1

fold change (FC) (Mus musculus): 1
SMILES: CC1(C)CC(Nc2ccc(-c3cccc4ccccc34)nn2)CC(C)(C)N1

logD [5]: 1.2
SMILES: Oc1cc(-c2cn[nH]c2)ccc1-c1ccc(N2CCC3(CCCNC3)C2)nn1 (stereo not drawn)

bioavailability [1]: 63%
log(permeability) [2]: -4.9
concentration at 7 h [3]: 914 nM
AUC [4]: 3.03 µM·h
logD [5]: 2.51
clearance [6]: 25 mL/min/kg
SMILES: CC1(C)CC(Oc2ccc(-c3ccc(-c4cn[nH]c4)cc3O)nn2)CC(C)(C)N1 [BRANAPLAM]

pKa [13]: 10.1
logD [5]: 2.79
SMILES: CC1(C)CC(Oc2ccc(-c3ccc(-n4cccn4)cc3O)nn2)CC(C)(C)N1

logD [5]: 0.58
SMILES: Oc1cc(-c2cn[nH]c2)ccc1-c1ccc(N2C[C@H]3CNC[C@H]3C2)nn1
